Assay results: ChEMBL document CHEMBL3108741 (J Med Chem, 2014)
pEC50, pIC50: −log10 of the molar value. Activity calls are given as the source filed them.

What was measured:
[1] = Lipophilicity, log P of the compound; type: physicochemical; conditions: octanol/water
Rattus norvegicus [2] = organism: Rattus norvegicus; assay: Positive allosteric modulation of rat alpha1beta2gamma2L GABAA receptor expressed in Xenopus laevis oocytes assessed as potentiation of GABA-induced chloride current elicitation at 10 uM by two-electrode voltage clamp technique relative to control; type: cell-based
Rattus norvegicus [3] = organism: Rattus norvegicus; assay: Positive allosteric modulation of rat alpha1beta2gamma2L GABAA receptor expressed in Xenopus laevis oocytes assessed as potentiation of GABA-induced chloride current elicitation at 1 uM by two-electrode voltage clamp technique relative to control; type: cell-based
Rattus norvegicus [4] = organism: Rattus norvegicus; assay: Positive allosteric modulation of rat alpha1beta2gamma2L GABAA receptor expressed in Xenopus laevis oocytes assessed as potentiation of GABA-induced chloride current elicitation at 0.1 uM by two-electrode voltage clamp technique relative to control; type: cell-based
Rattus norvegicus [5] = organism: Rattus norvegicus; assay: […] of rat alpha1beta2gamma2L GABAA receptor expressed in Xenopus laevis oocytes assessed as chloride current elicitation at 10 uM by two-electrode voltage clamp technique relative to GABA; type: cell-based
Outline: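 Rat α1β2γ2L GABAA receptors expressed in Xenopus oocytes, at least four oocytes. Direct current gated by 10 μM compound without GABA, expressed as the ratio of compound-only current to current evoked by 2 μM GABA; mean ± SEM.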

[6] = Displacement of [35S]TBPS from rat picrotoxin binding site of GABAA receptor after 2 hrs by scintillation counting analysis
Outline: (§1)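 [35S]TBPS binding inhibition; duplicate experiments each run in triplicate, mean ± SEM. Highest concentration tested 30 μM; IC50 from fitted binding curve, with maximal displacement noted where inhibition was partial.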

Rattus norvegicus [7] = organism: Rattus norvegicus; assay: Positive allosteric modulation of rat alpha1beta2gamma2L GABAA receptor expressed in Xenopus laevis oocytes assessed as potentiation of GABA-induced chloride current elicitation by two-electrode voltage clamp technique relative to control; type: cell-based
HEK293 [8] = assay: Positive allosteric modulation of wild type rat alpha1beta2gamma2L GABAA receptor expressed in HEK293 cells assessed as OT long at 20 uM by […]; type: cell-based
Outline: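 Single-channel recording of rat wild-type α1β2γ2L GABAA receptors. Receptors were activated by 50 μM GABA with or without 20 μM compound, in 4-7 patches. Intracluster open-time histograms were fitted to sums of two or three exponentials, and the long open-time component was taken from the fit.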

HEK293 [9] = assay: Positive allosteric modulation of wild type rat alpha1beta2gamma2L GABAA receptor expressed in HEK293 cells assessed as longest-lived intracluster open time at 20 uM by […] relative to control; type: cell-based
Xenopus laevis [10] = assay: Anesthetic effect on prelimb-bud stage Xenopus laevis tadpole assessed as loss of righting reflex after 3 hrs; type: functional, organism-based
HEK293 [11] = assay: Positive allosteric modulation of wild type rat alpha1beta2gamma2L GABAA receptor expressed in HEK293 cells assessed as longest-lived intracluster closed time at 20 uM by […] relative to control; type: cell-based
Xenopus laevis [12] = assay: Anesthetic effect on prelimb-bud stage Xenopus laevis tadpole assessed as loss of swimming reflex at 10 uM after 3 hrs; type: functional, organism-based
Xenopus laevis [13] = assay: Anesthetic effect on prelimb-bud stage Xenopus laevis tadpole assessed as loss of swimming reflex after 3 hrs; type: functional, organism-based
Xenopus laevis [14] = assay: Anesthetic effect on prelimb-bud stage Xenopus laevis tadpole assessed as loss of righting reflex at 10 uM after 3 hrs; type: functional, organism-based
Rattus norvegicus [15] = organism: Rattus norvegicus; assay: Displacement of [35S]TBPS from rat picrotoxin binding site of GABAA receptor at 30 uM after 2 hrs by scintillation counting analysis; outline: as §1
Mus musculus [16] = assay: Anesthetic effect in mouse assessed as onset of loss of righting reflex at 8 to 16 mg/kg, iv; type: functional; conditions: dose mg/kg 8-16
Outline: (§2)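 Mice were given intravenous tail-vein injections at 8 and 16 mg/kg. The compound was in 22.5% aqueous 2-(hydroxypropyl)-β-cyclodextrin. Anesthesia was defined as loss of righting reflex, and onset, duration and recovery of the reflex were followed.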

Mus musculus [17] = assay: Anesthetic effect in mouse assessed as duration of loss of righting reflex at 16 mg/kg, iv; type: functional
Outline: (§3)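 Mice, tail vein injection; compound in 22.5% aqueous 2-(hydroxypropyl)-β-cyclodextrin, lower doses by serial dilution of the 8 mg/kg stock with 0.9% saline. Anesthesia scored as loss of righting reflex; duration of LRR recorded at each dose.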

Mus musculus [18] = assay: Anesthetic effect in mouse assessed as onset of loss of righting reflex at 1 to 8 mg/kg, iv; type: functional; conditions: dose mg/kg 1-8
Outline: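 Tail-vein injection in mice, with anesthesia read as loss of righting reflex (LRR): duration, onset and recovery scored. Compounds were dissolved in 22.5% aqueous 2-(hydroxypropyl)-β-cyclodextrin. Lower doses came from serial dilution of the 8 mg/kg solution with 0.9% saline. Doses tested were 1, 2, 4 and 8 mg/kg.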

Mus musculus [19] = assay: Anesthetic effect in mouse assessed as recovery of righting reflex at 8 to 16 mg/kg, iv; type: functional; conditions: dose mg/kg 8-16; outline: as §2
Mus musculus [20] = assay: Anesthetic effect in mouse assessed as recovery of righting reflex at 1 to 8 mg/kg, iv; type: functional; conditions: dose mg/kg 1-8; outline: as §3

| SMILES | logP [1] | Ratio (Rattus norvegicus [2]) | Ratio (Rattus norvegicus [3]) | Ratio (Rattus norvegicus [4]) | Ratio (Rattus norvegicus [5]) | pIC50 [6] | Activity (Rattus norvegicus [7]) | TIME (HEK293 [8]) | Ratio (HEK293 [9]) | pEC50 (Xenopus laevis [10]) | Ratio (HEK293 [11]) | Activity (Xenopus laevis [12]) | pEC50 (Xenopus laevis [13]) | Activity (Xenopus laevis [14]) | inhibition (Rattus norvegicus [15]) | Time (Mus musculus [16]) | Time (Mus musculus [17]) | Time (Mus musculus [18]) | Time (Mus musculus [19]) | Time (Mus musculus [20]) |
| --- | --- | --- | --- | --- | --- | --- | --- | --- | --- | --- | --- | --- | --- | --- | --- | --- | --- | --- | --- | --- |
| CC(=O)[C@H]1CC[C@H]2[C@@H]3CC[C@H]4C[C@H](O)CC[C@]4(C)[C@H]3CC[C@]12C [BREXANOLONE] | 4.46 | 9.65 | 3.89 | 1.26 | 0.37 | 7.13 | Dose-dependent effect |  |  |  |  |  |  |  |  |  |  |  |  |  |
| C[C@@]12CC[C@H](O)C[C@H]1CC[C@H]1[C@@H]3CC(=O)C[C@@H]3CC[C@@H]12 |  | 3.56 | 1.13 | 0.93 | 0.01 | 5.82 | Dose-dependent effect | 16.1 ms | 0.53 | 5.44 | 0.21 | inactive |  |  |  |  |  |  |  |  |
| C[C@]12CC[C@H]3[C@@H](CC[C@H]4C[C@H](O)CC[C@@]43C)[C@@H]1CC(=O)C2 |  | 9.98 | 1.38 | 1.01 | -0.02 | 6.05 | Dose-dependent effect |  |  | 5.44 |  |  | 5.12 |  |  |  |  |  |  |  |
| CO[C@@H]1C[C@]2(C)[C@H](CC[C@@H]3[C@@H]2CC[C@@]2(C)C(=O)CC[C@@H]32)C[C@H]1O |  | 1.53 | 0.93 | 0.93 | -0.01 | 5.19 | Dose-dependent effect |  |  | 5.62 |  |  | < 5.00 |  |  |  |  |  |  |  |
| C[C@@]12CC[C@@H]3[C@@H]4CC[C@H](O)C[C@H]4CC[C@H]3[C@@H]1CC(=O)C2 | 3.24 | 10.5 | 2.43 | 0.97 | 0.02 | 6.62 | Dose-dependent effect | 9.8 ms | 0.2 | 5.94 | 0.11 |  | 5.26 |  |  |  |  |  |  |  |
| CO[C@H]1[C@H](O)CC[C@]2(C)[C@H]3CC[C@]4(C)C(=O)CC[C@H]4[C@@H]3CC[C@@H]12 |  | 0.91 | 1.01 | 1.08 | 0.12 | < 4.52 | Dose-dependent effect |  |  |  |  | inactive |  | inactive | 45% |  |  |  |  |  |
| CO[C@H]1[C@H]2CC[C@@H]3[C@H](CC[C@@]4(C)C(=O)CC[C@@H]34)[C@]2(C)CC[C@@H]1O |  | 12.2 | 3.67 | 1.21 | 0.05 | 6.70 | Dose-dependent effect |  |  | 6.23 |  |  | 5.53 |  |  |  |  |  |  |  |
| CO[C@H]1C[C@@]2(C)[C@@H](CC[C@H]3[C@@H]4CC(=O)C[C@@]4(C)CC[C@@H]32)C[C@@H]1O |  | 4.48 | 1.23 | 0.92 | 0.01 | 5.90 | Dose-dependent effect |  |  | 5.50 |  |  | 5.03 |  |  |  |  |  |  |  |
| CO[C@@H]1C[C@]2(C)[C@H](CC[C@H]3[C@@H]4CC(=O)C[C@]4(C)CC[C@@H]32)C[C@H]1O |  | 2.95 | 1.03 | 0.91 | 0.01 | 5.52 | Dose-dependent effect |  |  | 5.54 |  |  | 4.99 |  |  |  |  |  |  |  |
| CO[C@H]1[C@H](O)CC[C@]2(C)[C@H]3CC[C@]4(C)CC(=O)C[C@H]4[C@@H]3CC[C@@H]12 |  | 0.69 | 0.72 | 0.88 | 0.02 | 5.18 | Dose-dependent effect |  |  | 5.50 |  |  | 4.87 |  | 65% |  |  |  |  |  |
| CO[C@H]1C[C@@]2(C)[C@@H](CC[C@@H]3[C@@H]2CC[C@]2(C)C(=O)CC[C@@H]32)C[C@@H]1O |  | 3.39 | 1.04 | 0.84 | 0.08 | 5.66 | Dose-dependent effect |  |  | 5.29 |  |  | < 5.00 |  |  |  |  |  |  |  |
| CC(=O)[C@H]1CC[C@H]2[C@@H]3CC[C@H]4C[C@H](O)CC[C@]4(C)[C@H]3C(=O)C[C@]12C [ALFAXALONE] |  |  |  |  |  |  |  |  |  |  |  |  |  |  |  | <30 s | 4 min | <30 s | 1 min | 1 min |
| O=C1C[C@@H]2CC[C@H]3[C@@H](CC[C@@H]4C[C@@H](O)CC[C@H]43)[C@@H]2C1 | 2.77 | 1.65 | 0.76 | 0.8 | 0 | 5.69 | Dose-dependent effect | 11.5 ms | 0.49 |  | 0.27 | inactive |  | inactive | 88% |  |  |  |  |  |
